Source: ChEMBL document CHEMBL4304816, “A Novel Biphenyl-based Chemotype of Retinoid X Receptor Ligands Enables Subtype and Heterodimer Preferences” (ACS Med Chem Lett, 2019)
Each block holds one compound with its values, some of them ahead of it. Active and inactive are the calls of the source. The calls are words filed in the database; no cut-off is given here.

Columns and labels:
Format in all cases: cell-based
[1] = biological target: T1, Retinoic acid receptor RXR-beta (Homo sapiens) (UniProt P28702); assay: Agonist activity at Gal4-LBD fused RXRbeta (unknown origin) expressed in HEK293T cells at 0.1 to 3 uM after 14 to 16 hrs in presence of RXR antagonist HX531 by dual-Glo luciferase reporter gene assay
T1 sequence (whole entry): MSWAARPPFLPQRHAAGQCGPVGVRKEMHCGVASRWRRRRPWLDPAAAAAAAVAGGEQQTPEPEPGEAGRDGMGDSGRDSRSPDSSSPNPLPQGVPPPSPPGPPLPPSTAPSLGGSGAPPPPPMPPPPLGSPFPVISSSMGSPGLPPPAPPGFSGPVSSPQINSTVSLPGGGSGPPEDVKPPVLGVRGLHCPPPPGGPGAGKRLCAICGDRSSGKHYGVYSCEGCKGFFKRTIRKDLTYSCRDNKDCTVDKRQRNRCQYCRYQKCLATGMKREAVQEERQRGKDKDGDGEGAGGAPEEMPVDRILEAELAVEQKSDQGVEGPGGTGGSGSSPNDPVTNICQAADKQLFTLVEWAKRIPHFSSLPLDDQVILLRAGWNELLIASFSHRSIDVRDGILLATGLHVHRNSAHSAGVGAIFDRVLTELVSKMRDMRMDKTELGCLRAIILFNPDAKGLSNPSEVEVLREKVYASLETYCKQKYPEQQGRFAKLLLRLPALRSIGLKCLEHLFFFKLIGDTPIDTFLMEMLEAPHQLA

[2] = Agonist activity at full-length human RXR/LXR expressed in HEK293T cells at 10 uM after 14 to 16 hrs by dual-glo luciferase reporter gene assay relative to untreated control; settings: HEK-293T, read-out: Activity
How it was run: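 RXR:LXR or RXR:PPARγ heterodimer reporter assay with test compound alone. Activation expressed relative to 0.1% DMSO vehicle. Three independent experiments, each in duplicate; mean reported.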

[3] = biological target: T2, Retinoic acid receptor RXR-gamma (Homo sapiens) (UniProt P48443); assay: Agonist activity at Gal4-LBD fused RXRgamma (unknown origin) expressed in HEK293T cells at 10 uM after 14 to 16 hrs by dual-Glo luciferase assay
T2 sequence (whole entry): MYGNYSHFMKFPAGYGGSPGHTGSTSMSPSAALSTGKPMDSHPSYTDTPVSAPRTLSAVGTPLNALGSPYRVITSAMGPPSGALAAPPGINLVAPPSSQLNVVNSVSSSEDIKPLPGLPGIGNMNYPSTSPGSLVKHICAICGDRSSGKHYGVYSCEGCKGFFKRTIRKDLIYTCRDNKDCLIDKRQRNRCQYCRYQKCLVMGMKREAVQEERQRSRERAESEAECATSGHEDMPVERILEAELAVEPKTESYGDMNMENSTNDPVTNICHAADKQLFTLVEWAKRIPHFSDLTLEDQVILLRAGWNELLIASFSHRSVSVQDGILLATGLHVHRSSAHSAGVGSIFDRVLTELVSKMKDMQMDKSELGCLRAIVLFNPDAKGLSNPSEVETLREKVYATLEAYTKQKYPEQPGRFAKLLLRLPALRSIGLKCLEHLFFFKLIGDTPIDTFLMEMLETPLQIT

[4] = biological target: T2, Retinoic acid receptor RXR-gamma (Homo sapiens); assay: Agonist activity at Gal4-LBD fused RXRgamma (unknown origin) expressed in HEK293T cells assessed as fold activation at 10 uM after 14 to 16 hrs by dual-Glo luciferase assay relative to untreated control
How it was run: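 Gal4-hybrid RXRα/β/γ reporter gene assays in HEK293T cells. Fold activation is the maximal fold activation versus 0.1% DMSO.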

[5] = biological target: T3, Retinoic acid receptor beta (Homo sapiens) (UniProt P10826); assay: Agonist activity at Gal4-LBD fused RARbeta (unknown origin) expressed in HEK293T cells at 20 uM after 14 to 16 hrs by dual-Glo luciferase assay
T3 sequence (whole entry): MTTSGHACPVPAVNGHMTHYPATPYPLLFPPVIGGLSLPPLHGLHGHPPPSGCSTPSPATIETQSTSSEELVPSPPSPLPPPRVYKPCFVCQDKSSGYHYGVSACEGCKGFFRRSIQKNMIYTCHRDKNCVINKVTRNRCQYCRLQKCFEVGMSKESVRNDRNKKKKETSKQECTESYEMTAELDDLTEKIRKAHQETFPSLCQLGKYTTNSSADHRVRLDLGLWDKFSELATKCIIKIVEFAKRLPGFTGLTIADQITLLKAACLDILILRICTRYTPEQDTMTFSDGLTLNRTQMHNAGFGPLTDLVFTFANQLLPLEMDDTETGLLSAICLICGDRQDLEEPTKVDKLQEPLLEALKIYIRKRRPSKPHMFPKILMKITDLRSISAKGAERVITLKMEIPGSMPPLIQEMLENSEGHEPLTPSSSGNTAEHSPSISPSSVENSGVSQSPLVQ
How it was run: (§1)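 Gal4-hybrid reporter gene selectivity panel of related nuclear receptors (PPARα/β/γ, RARα/β/γ) in HEK293T cells. Activity is read as mean fold activation versus 0.1% DMSO vehicle, n ≥ 2.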

[6] = biological target: T4, Peroxisome proliferator-activated receptor delta (Homo sapiens) (UniProt Q03181); assay: Agonist activity at Gal4-LBD fused PPARbeta (unknown origin) expressed in HEK293T cells at 20 uM after 14 to 16 hrs by dual-Glo luciferase assay; how it was run: as §1
T4 sequence (whole entry): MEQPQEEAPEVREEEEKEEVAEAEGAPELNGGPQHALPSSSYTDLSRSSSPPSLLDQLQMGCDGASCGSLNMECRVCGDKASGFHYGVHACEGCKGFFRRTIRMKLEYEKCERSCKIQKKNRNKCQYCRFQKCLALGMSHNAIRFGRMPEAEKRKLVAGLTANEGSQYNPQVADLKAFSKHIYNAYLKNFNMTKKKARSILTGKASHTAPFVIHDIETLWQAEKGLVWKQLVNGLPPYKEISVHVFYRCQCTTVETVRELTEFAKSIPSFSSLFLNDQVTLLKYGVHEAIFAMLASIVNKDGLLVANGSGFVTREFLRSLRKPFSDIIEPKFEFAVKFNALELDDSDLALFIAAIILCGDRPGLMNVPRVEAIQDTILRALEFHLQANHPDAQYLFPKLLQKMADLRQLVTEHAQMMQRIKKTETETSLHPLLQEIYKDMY

[7] = species: Homo sapiens; assay: Agonist activity at full-length human PPARgamma/RXR expressed in HEK293T cells at 20 uM after 14 to 16 hrs by dual-glo luciferase reporter gene assay relative to untreated control
How it was run: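 RXR:PPARγ heterodimer reporter assay in HEK293T cells with test compound alone. Mean relative activation is taken versus 0.1% DMSO, from three independent experiments each run in duplicate.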

- Activity [1]: inactive
Structure (SMILES): Cc1cc(-c2cc(C(F)(F)F)cc(C(F)(F)F)c2)ccc1CC(=O)O
- activity at 10 µM [2]: 63%

- Activity [3]: inactive
- fold change (FC) [4]: 1
Structure (SMILES): Cc1cc(-c2cc(C(C)(C)C)cc(C(C)(C)C)c2)ccc1C(=O)O

- Activity [5]: Active
- Activity [6]: Active
Structure (SMILES): Cc1cc(-c2ccc(C(=O)O)cc2)cc(C(C)(C)C)c1
- Activity [7]: 91%
